Bioassay records: PubChem BioAssay, several laboratories
Shown are actives, neighbours in structure and some others; about 1.9% of the full set was active somewhere.
ADAM10 inh – human ADAM10 inhibitors, primary screen, biochemical, QFRET, HTS. Disintegrin and metalloproteinase domain-containing protein 10 (Homo sapiens), O14672. recombinant ADAM10, EDANS/DABCYL FRET peptide cleavage, 3 h. inhibition, % at 7 µM. hit rate 0.62% among 370,000. AID 720582, 2013;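 active = inhibition above a per-campaign cutoff equal to the mean of compounds falling between control-based bounds plus 3 SD, cut at about 20% in these data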;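 also: 0% = DMSO wells while the 100% control is not disclosed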
Target sequence (O14672 214-748 limits assumed): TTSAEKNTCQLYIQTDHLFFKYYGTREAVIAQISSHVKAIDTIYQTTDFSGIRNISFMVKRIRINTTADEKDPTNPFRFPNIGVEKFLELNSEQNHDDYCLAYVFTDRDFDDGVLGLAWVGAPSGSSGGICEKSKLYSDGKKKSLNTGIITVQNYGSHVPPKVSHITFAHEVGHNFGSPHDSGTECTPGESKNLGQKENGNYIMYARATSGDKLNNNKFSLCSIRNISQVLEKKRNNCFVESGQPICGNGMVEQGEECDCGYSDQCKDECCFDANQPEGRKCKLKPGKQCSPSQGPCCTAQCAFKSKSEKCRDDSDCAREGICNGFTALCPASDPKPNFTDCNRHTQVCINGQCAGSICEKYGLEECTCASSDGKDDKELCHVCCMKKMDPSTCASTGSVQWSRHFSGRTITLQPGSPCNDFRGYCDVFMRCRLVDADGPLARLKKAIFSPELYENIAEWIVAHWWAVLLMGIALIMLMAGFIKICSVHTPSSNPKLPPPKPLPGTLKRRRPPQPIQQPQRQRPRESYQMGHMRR
SENP1 inh – human SENP1 catalytic domain inhibitors, primary screen, biochemical, FRET, uHTS | Sentrin-specific protease 1 (Homo sapiens), Q9P0U3 | recombinant SENP1 catalytic domain, CyPet-SUMO1-YPet FRET cleavage | inhibition, % at 10 µM | hit rate 0.21% among 360,000;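 active = inhibition at least 30% at 10 µM, raw YFP signal under a set limit, fluorescence ratio 0.5 to 1.5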;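 also: 0% = enzyme with DMSO and 100% = no enzyme wells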
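Compound: 10 µM single point, 0.5% DMSO; Test system: hSENP1 catalytic domain, recombinant; Timing: 50 min reaction at room temperature; Technique: FRET, CFP and YFP emission; Control set: no-enzyme wells low, DMSO-plus-enzyme wells high control.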
FAS-TE inh – FAS thioesterase domain inhibitors, primary screen, biochemical, fluorescence intensity, uHTS; hit rate 0.67% among 360,000; recombinant FAS-TE, OMFH fluorogenic substrate, fluorescence endpoint; inhibition, % at 15 µM; AID 602261, 2012;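 active = compounds whose normalised, plate-corrected inhibition of enzyme fluorescence in the single-dose primary screen is 50% or more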;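 also: 0% = DMSO with enzyme and 100% = substrate without enzyme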
ADAM17 inh – ADAM17 inhibitors, primary screen, biochemical, QFRET | Disintegrin and metalloproteinase domain-containing protein 17 (Homo sapiens), P78536 | recombinant ADAM17, EDANS/DABCYL FRET peptide cleavage | inhibition, % at 6.95 µM | hit rate 0.83% among 370,000 | AID 720648, 2013;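 active = inhibition above the mean of compounds lying between control limits plus 3 SD, set per campaign, cut at about 8.5% in these data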;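 also: 0% = DMSO-only wells as the low control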
ADAM10 confirm – human ADAM10 inhibitors, confirmation, biochemical, QFRET, triplicate | ADAM10 QFRET peptide cleavage, EDANS fluorescence | shares compounds with ADAM10 inh | AID 743208, 2013 | inhibition, % at 6.95 µM | hit rate 1% among 2,100;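 active = inhibition above about 20% chosen separately for each screening run, limit read from the data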;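 also: 0% = DMSO wells and 100% = marimastat wells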
ADAM17 ctr – ADAM17 inhibitors, counter-screen for ADAM10 exosite inhibitor project, biochemical, QFRET, high throughput; shares compounds with ADAM10 inh; ADAM17 QFRET peptide cleavage, EDANS fluorescence; inhibition, % at 6.95 µM; hit rate 0.5% among 2,100;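 active = mean triplicate inhibition above the solvent-only control wells' mean plus 3 SD, cut at about 12% in these data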;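 also: 0% = DMSO wells and 100% = marimastat wells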
* = called active by the depositor; nt = no result shown.

SMILES | ADAM10 inh | SENP1 inh | FAS-TE inh | ADAM17 inh | ADAM10 confirm | ADAM17 ctr
CC(=O)NS(=O)(=O)c1ccc(NC(=O)C(Sc2ccccc2)c2ccccc2)cc1 (configuration not stated) | 4 | 0 | -2 | 3 | nt | nt
CCOC(=O)[C@]12CCCCC/C=C\1N(Cc1ccc(OC)cc1)C(=O)[C@H]2CC(=O)N1CCCC1 | -2 | nt | nt | -1 | nt | nt
O=C(/C=C(\Nc1cc(Cl)c(Cl)c(Cl)c1)c1ccccc1)c1ccccc1 | 1 | nt | nt | 2 | nt | nt
CC(C)OC(=O)C1=CNCC(C)(C)c2c1[nH]c1cc(F)ccc21 | -10 | nt | nt | 2 | nt | nt
N#Cc1ccc(CN(Nc2ccccc2)c2ccccc2)cc1 | 27* | -1 | 24 | 8 | 5 | 2
O=C(Nc1ccc2c(c1)OCO2)O[C@@H]1CC[C@@]23CCCN2C(=O)CCC[C@H]3C1 | 0 | nt | nt | 0 | nt | nt
O=S(=O)(NC1CCCCC1NS(=O)(=O)c1ccc(F)cc1)c1ccc(F)cc1 (configuration not stated) | 20* | 2 | -3 | 2 | 1 | 1
N#C/C(=N\Nc1cccc(Cl)c1)C(=O)c1ccccc1 | 20* | 1 | 1 | 8 | -1 | -1
CN(C(=O)COC(=O)c1cc([N+](=O)[O-])ccc1N1CCCC1)C1CCS(=O)(=O)C1 (configuration not stated) | 5 | 2 | 3 | 0 | nt | nt
O=C(OC12CCCN(C1)/C(=C/c1cccc(Cl)c1)C2)c1ccno1 (configuration not stated) | 4 | nt | nt | 0 | nt | nt
COc1ccc(CN[C@@H]2CC[C@@]34CCCN3C(=O)CCC[C@H]4C2)cc1OC | -1 | nt | nt | -2 | nt | nt
CC(C)(C)c1ccc(OCCC(=O)Nc2cccc(S(=O)(=O)N3CCCCC3)c2)cc1 | 24* | -3 | 48 | 5 | 10 | 3
Cc1ccc(NC(=O)CN(C)CC(=O)Nc2ccc(F)c(Cl)c2)cc1 | 0 | 1 | 19 | 1 | nt | nt
CCCCC[C@@H](C)N1C[C@@H](COCc2ccccc2)Oc2cc(N3CC[C@@H](O)C3)ccc2S1(=O)=O | 20* | 1 | 26 | 6 | 6 | 3
Cc1ccc(Cn2cc(COC(=O)Nc3ccc(F)cc3)nn2)cc1 | 4 | nt | nt | 2 | nt | nt
Cc1ccc2c(c1)C(c1ccccc1)N(C(=O)c1ccccc1)CC(=O)N2 (configuration not stated) | 2 | 0 | -1 | -2 | nt | nt
CCc1nc2ccccc2c(C(=O)OCC(=O)Nc2cccc(S(=O)(=O)NC3=NCCCCC3)c2)c1C | 15 | 1 | 8 | 6 | nt | nt
CCOc1nc(N2CCOCC2)nc(C)c1[N+](=O)[O-] | 20* | 2 | 7 | 1 | 1 | 0
O=C(CSc1nc2ccc(NC(=O)c3ccccc3C(=O)O)cc2s1)Nc1c(Cl)cccc1Cl | 20* | 1 | -6 | 4 | 0 | 1
O=C(NCCn1cc(SCc2ccccc2)c2ccccc21)c1c(F)cccc1F | 24* | 2 | 31 | 7 | 5 | 3
O=c1[nH]c(C2CCN(S(=O)(=O)/C=C/c3ccccc3)CC2)nc2c1nnn2Cc1ccc(F)cc1 | 29* | 0 | 15 | 8 | 2 | 2
CCCCn1c(N)c(N(CCOC)C(=O)c2cc(C)oc2C)c(=O)[nH]c1=O | 51* | -30 | -6 | -7 | 1 | 2
Oc1ccccc1CN(Cc1ccco1)CC(O)COCc1ccc(Cl)cc1 (configuration not stated) | 23* | 1 | 20 | 9 | 3 | 1
O=C(N[C@@H]1CCC(=O)N(CC[C@H](Oc2ccccc2)c2ccccc2)CC1)OCc1ccccc1 | 20* | 1 | 16 | 3 | 5 | 2
Oc1ccc(C[C@H]2CNC(=S)N2CC2CCCN2C[C@H](Cc2ccccc2)N2C[C@H](Cc3ccc(O)cc3)N(CC3CCCCC3)C2=S)cc1 (some centres not stated) | 25* | 1 | -82 | 4 | 15 | 6
COc1ccc(Nc2nc(-c3ccccc3O)nc3ccccc23)cc1 | 21* | 3 | 33 | 5 | 10 | 3
